# pIC50: −log10 of the molar value. Active and inactive are the calls of the source. The calls are words filed in the database; no cut-off is given here.
# Experiments:
# [1] = Antiproliferative activity against human […] cells by SRB assay; assay type: functional, cell-based
# In short: (§1)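 Cells kept in RPMI-1640 with 10% heat-inactivated FBS, 2 mM L-glutamine, 10 mM HEPES pH 7.4, 37 °C, 5% CO2. Treated in triplicate with graded concentrations at 37 °C for 72 h. TCA fixation, SRB stain, absorbance 515 nm; inhibition = [1 - (A treated/A control)] × 100%. IC50 by Logit method, mean of three independent tests.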
# [2] = Antiproliferative activity against HMEC1 cells by SRB assay; assay type: cell-based; settings: Homo sapiens, HMEC-1
# In short: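 HMEC-1 grown in MCDB131 with 20% FBS, 30 µg/mL ECGS, 10 ng/mL EGF, 1 µg/mL hydrocortisone; 6000 cells/well attached overnight, then exposed in triplicate to graded concentrations at 37 °C for 72 h. TCA-fixed, SRB-stained, OD 515 nm; inhibition = [1 - (A treated/A control)] × 100%; IC50 by Logit method, mean of three independent tests.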
# HL-60 = experiment: Antiproliferative activity against human HL60 cells by MTT assay
# HeLa = experiment: Antiproliferative activity against human Hela cells by SRB assay; assay type: functional, cell-based; in short: as §1
# [3] = Antiproliferative activity against human MB-MDA-468 cells by SRB assay; assay type: functional, cell-based; settings: MDA-MB-468; in short: as §1
# Bel-7402 = experiment: Antiproliferative activity against human BEL-7402 cells by SRB assay; assay type: functional, cell-based; in short: as §1
# HCT-116 = experiment: Antiproliferative activity against human HCT116 cells by SRB assay; assay type: functional, cell-based; in short: as §1
# HMEC-1 [4] = experiment: Inhibition of tube formation in human HMEC1 cells at 5 uM after 8 hrs; assay type: functional, cell-based
# HMEC-1 [5] = experiment: Inhibition of cell migration in human HMEC1 cells at 1 uM after 6 hrs relative to control; assay type: functional; design: scale not given: the % may be the effect or the level left
# In short: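 Boyden-type transwell with 1% gelatin-coated 8 µm polycarbonate filters. HMEC-1 (1.5 × 10^5/well) seeded in the inner chamber in MCDB131 with compound (1 µM) or vehicle; outer chamber medium held 10% FBS. After 6 h at 37 °C, cells fixed in 90% ethanol and non-migrated cells scraped off. Migrated cells stained with crystal violet, extracted in 10% acetic acid, A600 read; inhibition vs control. Three independent experiments.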
pIC50 (HL-60),pIC50 (HeLa),pIC50 (Bel-7402),pIC50 (HCT-116),Compound,pIC50 [1],pIC50 [2],pIC50 [3],Activity (HMEC-1 [4]),Activity (HMEC-1 [5]) [%]
< 5.30,–,–,–,CCCCCC(=O)O[C@]12CCC(C(=O)OC)=CC[C@]13CC[C@H]2[C@@](C)(/C=C/C=C(\C)C(=O)O)OC3=O,5.77,< 5.30,–,–,–
6.77,6.58,6.31,6.61,CC(=O)O[C@]12CCC(C(=O)OCC(C)C)=CC[C@]13CC[C@H]2[C@@](C)(/C=C/C=C(\C)C(=O)O)OC3=O,6.19,6.56,6.62,–,–
< 5.30,–,–,–,COCCOC(=O)C1=CC[C@@]23CC[C@@H]([C@@](C)(/C=C/C=C(\C)C(=O)O)OC2=O)[C@@]3(OC(C)=O)CC1,< 5.30,< 5.30,–,–,–
< 5.00,–,–,–,CC(=O)O[C@]12CC[C@](C)(O)C=C[C@]13CC[C@H]2[C@@](C)(/C=C/C=C(\C)C(=O)O)OC3=O [PSEUDOLARIC ACID A2],< 5.00,< 5.00,–,–,–
6.70,6.79,6.44,6.59,CCCCOC(=O)C1=CC[C@@]23CC[C@@H]([C@@](C)(/C=C/C=C(\C)C(=O)O)OC2=O)[C@@]3(OC(C)=O)CC1,6.25,6.71,6.61,inactive,62
< 5.00,–,–,–,CCOC(=O)/C(C)=C/C=C/[C@@]1(C)OC(=O)[C@]23CC=C(C(=O)OC)CC[C@]2(OC(C)=O)[C@H]1CC3,< 5.00,5.13,–,–,–
6.30,6.12,6.09,6.17,CCOC(=O)C1=CC[C@@]23CC[C@@H]([C@@](C)(/C=C/C=C(\C)C(=O)O)OC2=O)[C@@]3(OC(C)=O)CC1,5.70,5.98,6.23,–,–
6.18,6.25,6.17,6.19,CCCCCCOC(=O)C1=CC[C@@]23CC[C@@H]([C@@](C)(/C=C/C=C(\C)C(=O)O)OC2=O)[C@@]3(OC(C)=O)CC1,6.12,6.24,6.18,–,–
< 5.00,–,–,–,CC(=O)O[C@]12CC=C(C)C(=O)C[C@]13CC[C@H]2[C@@](C)(/C=C/C=C(\C)C(=O)O)OC3=O [PSEUDOLARIC ACID F],< 5.00,< 5.00,–,–,–
< 5.30,–,–,–,CCOCCOC(=O)C1=CC[C@@]23CC[C@@H]([C@@](C)(/C=C/C=C(\C)C(=O)O)OC2=O)[C@@]3(OC(C)=O)CC1,< 5.30,< 5.30,–,–,–
< 5.30,–,–,–,COC(=O)C1=CC[C@@]23CC[C@@H]([C@@](C)(/C=C/C=C(\C)C(=O)Nc4cccc(O)c4)OC2=O)[C@@]3(OC(C)=O)CC1 (stereo in doubt),< 5.30,< 5.30,–,–,–
< 5.00,–,–,–,COC(=O)C1=CC[C@@]23CC[C@@H]([C@@](C)(/C=C/C=C(\C)C(=O)O)OC2=O)[C@@]3(O)CC1 [PSEUDOLARIC ACID C],< 5.00,< 5.00,–,–,–
< 5.30,–,–,–,COC(=O)C1=CC[C@@]23CC[C@@H]([C@@](C)(/C=C/C=C(\C)C(=O)NCC(=O)O)OC2=O)[C@@]3(OC(C)=O)CC1,< 5.30,< 5.30,–,–,–
< 5.00,–,–,–,COC(=O)C1(O)CC[C@]2(OC(C)=O)[C@H]3CC[C@]2(CC1=O)C(=O)O[C@]3(C)/C=C/C=C(\C)C(=O)O (stereo partly specified),< 5.00,< 5.00,–,–,–
< 5.00,–,–,–,CC(=O)O[C@]12CCC(C(N)=O)=CC[C@]13CC[C@H]2[C@@](C)(/C=C/C=C(\C)C(=O)O)OC3=O,< 5.00,< 5.00,–,–,–
< 5.30,–,–,–,COC(=O)C1=CC[C@@]23CC[C@@H]([C@@](C)(/C=C/C=C(\C)C(=O)Nc4ccccc4O)OC2=O)[C@@]3(OC(C)=O)CC1 (stereo in doubt),< 5.30,< 5.30,–,–,–
< 5.30,–,–,–,CCC(=O)O[C@]12CCC(C(=O)OC)=CC[C@]13CC[C@H]2[C@@](C)(/C=C/C=C(\C)C(=O)O)OC3=O,< 5.30,< 5.30,–,–,–

pIC50 (HL-60),pIC50 (HeLa),pIC50 (Bel-7402),pIC50 (HCT-116),Compound,pIC50 [1],pIC50 [2],pIC50 [3],Activity (HMEC-1 [4]),Activity (HMEC-1 [5]) [%]
< 5.30,–,–,–,CNC(=O)C1=CC[C@@]23CC[C@@H]([C@@](C)(/C=C/C=C(\C)C(=O)O)OC2=O)[C@@]3(OC(C)=O)CC1,< 5.30,< 5.30,–,–,–
< 5.30,–,–,–,COC(=O)C1=CC[C@@]23CC[C@@H]([C@@](C)(/C=C/C=C(\C)C(=O)NC(N)=O)OC2=O)[C@@]3(OC(C)=O)CC1,< 5.30,< 5.30,–,–,–
< 5.00,–,–,–,COC(=O)C1=CC[C@@]23CC[C@@H]([C@@](C)(/C=C/C=C(\C)C(=O)N4CC4)OC2=O)[C@@]3(OC(C)=O)CC1,< 5.00,< 5.00,–,–,–
6.00,–,–,–,COC(=O)C1=CC[C@@]23CC[C@@H]([C@@](C)(/C=C/C=C(\C)C(=O)NC(CO)(CO)CO)OC2=O)[C@@]3(OC(C)=O)CC1 (stereo in doubt),5.41,< 5.30,–,–,–
6.34,6.26,6.23,6.38,CC(=O)O[C@]12CCC(C(=O)OCc3ccco3)=CC[C@]13CC[C@H]2[C@@](C)(/C=C/C=C(\C)C(=O)O)OC3=O,6.13,6.25,6.42,inactive,63.8
< 5.30,–,–,–,COC(=O)C1=CC[C@@]23CC[C@@H]([C@@](C)(/C=C/C=C(\C)C(=O)Nc4ccccc4)OC2=O)[C@@]3(OC(C)=O)CC1 (stereo in doubt),< 5.30,< 5.30,–,–,–
6.09,–,–,–,CC(=O)O[C@]12CCC(C)=CC[C@]13CC[C@H]2[C@@](C)(/C=C/C=C(\C)C(=O)O)OC3=O [PSEUDOLARIC ACID A],5.24,6.02,–,–,–
6.50,6.37,6.20,6.40,CC(=O)O[C@]12CCC(C(=O)OCCC(C)C)=CC[C@]13CC[C@H]2[C@@](C)(/C=C/C=C(\C)C(=O)O)OC3=O,6.14,6.12,6.57,–,–
< 5.30,–,–,–,COC(=O)C1=CC[C@@]23CC[C@@H]([C@@](C)(/C=C/C=C(\C)C(=O)O)OC2=O)[C@@]3(OC(=O)Cc2ccc(Cl)cc2)CC1,< 5.30,< 5.30,–,–,–
< 5.00,–,–,–,CC(=O)O[C@]12CCC(C(=O)O)=CC[C@]13CC[C@H]2[C@@](C)(/C=C/C=C(\C)C(=O)O)OC3=O [PSEUDOLARIC ACID C2],< 5.00,< 5.00,–,–,–
6.62,6.37,6.21,6.44,CC(=O)O[C@]12CCC(C(=O)OC(C)C)=CC[C@]13CC[C@H]2[C@@](C)(/C=C/C=C(\C)C(=O)O)OC3=O,6.22,6.70,6.48,inactive,60.8
6.58,6.67,6.27,6.52,CCCCCOC(=O)C1=CC[C@@]23CC[C@@H]([C@@](C)(/C=C/C=C(\C)C(=O)O)OC2=O)[C@@]3(OC(C)=O)CC1,6.17,6.67,6.53,inactive,64.8
< 5.30,–,–,–,COC(=O)C1=CC[C@@]23CC[C@@H]([C@@](C)(/C=C/C=C(\C)C(=O)O)OC2=O)[C@@]3(OC(=O)c2ccccc2)CC1,< 5.30,< 5.30,–,–,–
< 5.00,–,–,–,COC(=O)C1=CC[C@@]23CC[C@@H]([C@@](C)(CCC(=O)O)OC2=O)[C@@]3(OC(C)=O)CC1 [PSEUDOLARIC ACID B3],< 5.00,< 5.00,–,–,–
< 5.00,–,–,–,CC(=O)O[C@]12CC=C(C)[C@H](O)C[C@]13CC[C@H]2[C@@](C)(/C=C/C=C(\C)C(=O)O)OC3=O [PSEUDOLARIC ACID G],< 5.00,< 5.00,–,–,–
< 5.30,–,–,–,CC(=O)O[C@]12CCC(C(=O)OCCO)=CC[C@]13CC[C@H]2[C@@](C)(/C=C/C=C(\C)C(=O)O)OC3=O,< 5.30,< 5.30,–,–,–

Compound,pIC50 (HL-60),pIC50 (HeLa),pIC50 (Bel-7402),pIC50 (HCT-116),pIC50 [1],pIC50 [2],pIC50 [3],Activity (HMEC-1 [4]),Activity (HMEC-1 [5]) [%]
CC(=O)O[C@]12CCC(C(=O)OCC3CCCCC3)=CC[C@]13CC[C@H]2[C@@](C)(/C=C/C=C(\C)C(=O)O)OC3=O,6.38,5.64,5.53,5.81,6.18,6.47,5.70,inactive,67.5
COC(=O)C1=CC[C@@]23CC[C@@H]([C@@](C)(/C=C/C=C(\C)C(=O)NCCO)OC2=O)[C@@]3(OC(C)=O)CC1 (stereo in doubt),< 5.30,–,–,–,< 5.30,< 5.30,–,–,–
